Measurements taken from publication PMC10570058 (Nucleic Acids Research, 2023).
Values belong to the compound of their own block, whether it stands above or below them.

Key:
[1] = tested on: Polθ ATPase domain binding to ssDNA; test: Microscale thermophoresis
[2] = tested on: RPE1 TP53−/−BRCA1−/− cells; test: DNA fiber assay with S1 nuclease digestion; type: cell-based; details: 200 μM NVB vs vehicle
Outline: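 Cells (F12, 10% FBS) seeded 24 h, pulsed with 200 μM CldU for 30 min, washed, then 100 μM IdU for 2 h with test compound (200 μM) or DMSO added alongside. CSK permeabilisation 10 min RT. Nuclei were treated with 10 U/ml S1 nuclease (pH 4.6 buffer) for 30 min at 37°C or left undigested. Agarose-plug extraction was used, and ≥200 IdU tracks were scored per treatment (Mann–Whitney).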

[3] = tested on: Polθ recruitment to ssDNA in U2OS cells; test: Laser micro-irradiation and immunofluorescence, Polθ recruitment to ssDNA; type: cell-based, human; details: 200 μM, 24 h, U2OS POLQ KO cells expressing Myc-Polθ
[4] = tested on: Polθ-ATPase domain; test: Thermal stability assay; type: binding; details: 500 μM compound vs DMSO
[5] = molecular target: Polθ ATPase domain (human) (UniProt O75417); test: mass photometry

Chain of Polθ ATPase domain (O75417 67-894): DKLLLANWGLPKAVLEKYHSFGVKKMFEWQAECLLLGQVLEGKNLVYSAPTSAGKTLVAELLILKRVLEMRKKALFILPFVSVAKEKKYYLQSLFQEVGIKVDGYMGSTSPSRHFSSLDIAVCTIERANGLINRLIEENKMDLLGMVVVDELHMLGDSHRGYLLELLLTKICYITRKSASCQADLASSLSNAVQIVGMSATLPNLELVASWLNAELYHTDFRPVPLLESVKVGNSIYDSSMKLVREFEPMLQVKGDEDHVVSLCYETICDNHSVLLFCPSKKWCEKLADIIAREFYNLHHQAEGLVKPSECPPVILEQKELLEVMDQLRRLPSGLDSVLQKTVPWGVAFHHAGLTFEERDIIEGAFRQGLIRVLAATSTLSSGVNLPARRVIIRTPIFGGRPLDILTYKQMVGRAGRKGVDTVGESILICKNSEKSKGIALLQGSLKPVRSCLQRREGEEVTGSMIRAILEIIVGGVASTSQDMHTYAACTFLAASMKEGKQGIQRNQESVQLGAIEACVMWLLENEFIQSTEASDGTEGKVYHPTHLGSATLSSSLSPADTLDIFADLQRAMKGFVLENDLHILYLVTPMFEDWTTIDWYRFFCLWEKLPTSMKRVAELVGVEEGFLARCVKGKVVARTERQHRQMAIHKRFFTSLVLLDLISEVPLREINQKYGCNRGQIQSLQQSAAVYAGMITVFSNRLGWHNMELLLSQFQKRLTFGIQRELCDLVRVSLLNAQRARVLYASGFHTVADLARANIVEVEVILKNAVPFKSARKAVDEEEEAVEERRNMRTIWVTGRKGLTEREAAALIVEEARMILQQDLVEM

Effect on Polθ binding to ssDNA ([1]; 2000 μM AMP-PNP, MST buffer with 5 mM MgCl2): unable to block
Compound: Nc1ncnc2c1ncn2[C@@H]1O[C@H](COP(=O)(O)OP(=O)(O)NP(=O)(O)O)[C@@H](O)[C@H]1O [AMP-PNP]

Change in the scattering peak maximum [4]: +2 °C | Effect on Polθ binding to ssDNA ([1]; NVB 100-2000 μM in MST buffer, 120 mM KCl): dose-dependent inhibition
Compound: CO[C@@H]1[C@@H](OC(N)=O)[C@@H](O)[C@H](Oc2ccc3c(O)c(NC(=O)c4ccc(O)c(CC=C(C)C)c4)c(=O)oc3c2C)OC1(C)C [NVB, Novobiocin]
IdU track lengths following S1 nuclease treatment [2]: dramatic shortening | Polθ blocked from being recruited to damage sites [3]: ~96%

stoichiometry N [5]: 4
Compound: Polθ ATPase domain (from UniProt O75417 67-894) (domain or fragment)
